Reference: ChEMBL document CHEMBL4364271, “Unveiling the Importance of Amide Protons in CSP:ComD Interactions in Streptococcus pneumoniae” (ACS Med Chem Lett, 2019)
The source made the active and inactive calls. The calls are words filed in the database; no cut-off is given here. Non-standard residues stand in square brackets, D forms with d. Residues, ends and D or L forms follow the SMILES beside them. NMeR = CN[C@@H](CCCNC(=N)N)C(=O)O; NMeF = CN[C@@H](Cc1ccccc1)C(=O)O; NMeI = CC[C@H](C)[C@H](NC)C(=O)O; NMeE = CN[C@@H](CCC(=O)O)C(=O)O; NMeD = CN[C@@H](CC(=O)O)C(=O)O; NMeL = CN[C@@H](CC(C)C)C(=O)O; NMeM = CN[C@@H](CCSC)C(=O)O

Columns and labels:
[1] = test system: Streptococcus pneumoniae D39; assay: Agonist activity at ComD1 receptor in Streptococcus pneumoniae D39 harboring pcomX/lacZ reporter gene at 10 uM incubated for 30 mins by ONPG based beta-galactosidase assay relative to native CSP1
Summary of the method: (§1)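 Single-dose screen of synthetic peptide at 10 μM in wild-type reporter strains (D39 for ComD1, TIGR4 for ComD2) producing their own CSP and carrying lacZ under the comX promoter. β-gal activity in Miller units normalized to native CSP (CSP1 or CSP2, 100%); DMSO 0%. Triplicates over three separate trials.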

[2] = test system: Streptococcus pneumoniae TIGR4; assay: Agonist activity at ComD2 receptor in Streptococcus pneumoniae TIGR4 harboring pcomX/lacZ reporter gene at 10 uM incubated for 30 mins by ONPG based beta-galactosidase assay relative to native CSP2; summary of the method: as §1
[3] = test system: Streptococcus pneumoniae D39; assay: Antagonist activity at ComD1 receptor in Streptococcus pneumoniae D39 harboring pcomX/lacZ reporter gene assessed as inhibiton of CSP1-stimulated maximum signal at 10 uM preincubated for 30 mins followed by 50 nM CSP1 addition by ONPG based beta-galactosidase assay relative to native CSP1
Summary of the method: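 Inhibition screen: peptides at 10 μM against CSP1 50 nM (D39, ComD1) or CSP2 250 nM (TIGR4, ComD2), in comX-lacZ reporter strains. β-gal Miller units normalized to CSP alone (100%) and DMSO (0%). Triplicates over three separate trials.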

[4] = Solubility of the compound in ammonium carbonate solution at pH 8; assay type: physicochemical; details: buffer
[5] = Agonist activity at ComD2 receptor in Streptococcus pneumoniae TIGR4 harboring pcomX/lacZ reporter gene incubated for 30 mins by ONPG based beta-galactosidase assay
Summary of the method: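 Dose-response in wild-type lacZ reporter strains (comX promoter; D39 for ComD1, TIGR4 for ComD2) producing native CSP. Peptides tested over a range of concentrations. β-gal read-out (Miller units) normalized to native CSP. EC50 reported with 95% confidence interval.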

Compound | Activity [1] | Activity [2] | inhibition [3] | solubility [4] | EC50 [5] [nM]
CC[C@H](C)[C@H](NC(=O)[C@H](CCCNC(=N)N)NC(=O)[C@H](CCSC)NC(=O)[C@@H](N)CCC(=O)O)C(=O)N[C@@H](CO)C(=O)N[C@@H](CCCNC(=N)N)C(=O)N[C@H](C(=O)N[C@H](C(=O)N[C@@H](CC(C)C)C(=O)N[C@@H](CC(=O)O)C(=O)N(C)[C@@H](Cc1ccccc1)C(=O)N[C@@H](CC(C)C)C(=O)N[C@@H](Cc1ccccc1)C(=O)O)[C@@H](C)CC)[C@@H](C)CC (H-EMRISRIILD[NMeF]LF-OH) | inactive | inactive | inactive | Insoluble | 
CC[C@H](C)[C@H](NC(=O)[C@H](CCCNC(=N)N)NC(=O)[C@H](CCSC)NC(=O)[C@@H](N)CCC(=O)O)C(=O)N[C@@H](CO)C(=O)N[C@@H](CCCNC(=N)N)C(=O)N[C@H](C(=O)N(C)[C@H](C(=O)N[C@@H](CC(C)C)C(=O)N[C@@H](CC(=O)O)C(=O)N[C@@H](Cc1ccccc1)C(=O)N[C@@H](CC(C)C)C(=O)N[C@@H](Cc1ccccc1)C(=O)O)[C@@H](C)CC)[C@@H](C)CC (H-EMRISRI[NMeI]LDFLF-OH) | inactive | inactive | inactive | Insoluble | 
H-EMRISRIILDFLF-OH |  |  |  |  | 78
CC[C@H](C)[C@H](NC(=O)[C@H](CCCNC(=N)N)NC(=O)[C@H](CCSC)NC(=O)[C@@H](N)CCC(=O)O)C(=O)N[C@@H](CO)C(=O)N[C@@H](CCCNC(=N)N)C(=O)N[C@H](C(=O)N[C@H](C(=O)N(C)[C@@H](CC(C)C)C(=O)N[C@@H](CC(=O)O)C(=O)N[C@@H](Cc1ccccc1)C(=O)N[C@@H](CC(C)C)C(=O)N[C@@H](Cc1ccccc1)C(=O)O)[C@@H](C)CC)[C@@H](C)CC (H-EMRISRII[NMeL]DFLF-OH) | inactive | inactive | inactive | Insoluble | 
CC[C@H](C)[C@H](NC(=O)[C@H](Cc1ccccc1)NC(=O)[C@H](CC(=O)O)NC(=O)[C@H](CCCNC(=N)N)NC(=O)[C@H](Cc1ccccc1)NC(=O)[C@H](Cc1ccccc1)NC(=O)[C@H](CCCCN)NC(=O)[C@H](CO)NC(=O)[C@H](CC(C)C)NC(=O)[C@H](CCCNC(=N)N)NC(=O)[C@H](CCSC)N(C)C(=O)[C@@H](N)CCC(=O)O)C(=O)N[C@@H](CC(C)C)C(=O)N[C@@H](CCC(N)=O)C(=O)N[C@@H](CCCNC(=N)N)C(=O)O (H-E[NMeM]RLSKFFRDFILQR-OH) | inactive | inactive |  |  | 
CC[C@H](C)[C@H](NC(=O)[C@H](CCCNC(=N)N)NC(=O)[C@H](CCSC)NC(=O)[C@@H](N)CCC(=O)O)C(=O)N[C@@H](CO)C(=O)N(C)[C@@H](CCCNC(=N)N)C(=O)N[C@H](C(=O)N[C@H](C(=O)N[C@@H](CC(C)C)C(=O)N[C@@H](CC(=O)O)C(=O)N[C@@H](Cc1ccccc1)C(=O)N[C@@H](CC(C)C)C(=O)N[C@@H](Cc1ccccc1)C(=O)O)[C@@H](C)CC)[C@@H](C)CC (H-EMRIS[NMeR]IILDFLF-OH) | inactive | > 75% | inactive | Insoluble | 560
CC[C@H](C)[C@H](NC(=O)[C@H](Cc1ccccc1)NC(=O)[C@H](CC(=O)O)NC(=O)[C@H](CCCNC(=N)N)NC(=O)[C@H](Cc1ccccc1)NC(=O)[C@H](Cc1ccccc1)NC(=O)[C@H](CCCCN)NC(=O)[C@H](CO)NC(=O)[C@H](CC(C)C)NC(=O)[C@H](CCCNC(=N)N)NC(=O)[C@H](CCSC)NC(=O)[C@H](CCC(=O)O)NC)C(=O)N[C@@H](CC(C)C)C(=O)N[C@@H](CCC(N)=O)C(=O)N[C@@H](CCCNC(=N)N)C(=O)O (H-[NMeE]MRLSKFFRDFILQR-OH) | inactive | inactive |  |  | 
H-EMRISRIILDFLFLRKK-OH |  |  |  |  | 51
CC[C@H](C)[C@H](NC(=O)[C@H](CCCNC(=N)N)NC(=O)[C@H](CCSC)NC(=O)[C@@H](N)CCC(=O)O)C(=O)N[C@@H](CO)C(=O)N[C@@H](CCCNC(=N)N)C(=O)N[C@H](C(=O)N[C@H](C(=O)N[C@@H](CC(C)C)C(=O)N(C)[C@@H](CC(=O)O)C(=O)N[C@@H](Cc1ccccc1)C(=O)N[C@@H](CC(C)C)C(=O)N[C@@H](Cc1ccccc1)C(=O)O)[C@@H](C)CC)[C@@H](C)CC (H-EMRISRIIL[NMeD]FLF-OH) | inactive | > 75% | inactive | Insoluble | 340
CC[C@H](C)[C@H](NC(=O)[C@H](Cc1ccccc1)NC(=O)[C@H](CC(=O)O)NC(=O)[C@H](CCCNC(=N)N)NC(=O)[C@H](Cc1ccccc1)NC(=O)[C@H](Cc1ccccc1)NC(=O)[C@H](CCCCN)NC(=O)[C@H](CO)NC(=O)[C@H](CC(C)C)NC(=O)[C@H](CCCNC(=N)N)N(C)C(=O)[C@H](CCSC)NC(=O)[C@@H](N)CCC(=O)O)C(=O)N[C@@H](CC(C)C)C(=O)N[C@@H](CCC(N)=O)C(=O)N[C@@H](CCCNC(=N)N)C(=O)O (H-EM[NMeR]LSKFFRDFILQR-OH) | inactive | inactive |  |  | 
CC[C@H](C)[C@@H](C(=O)N[C@@H](CC(C)C)C(=O)N[C@@H](CCC(N)=O)C(=O)N[C@@H](CCCNC(=N)N)C(=O)O)N(C)C(=O)[C@H](Cc1ccccc1)NC(=O)[C@H](CC(=O)O)NC(=O)[C@H](CCCNC(=N)N)NC(=O)[C@H](Cc1ccccc1)NC(=O)[C@H](Cc1ccccc1)NC(=O)[C@H](CCCCN)NC(=O)[C@H](CO)NC(=O)[C@H](CC(C)C)NC(=O)[C@H](CCCNC(=N)N)NC(=O)[C@H](CCSC)NC(=O)[C@@H](N)CCC(=O)O (H-EMRLSKFFRDF[NMeI]LQR-OH) | inactive | inactive |  |  | 
CC[C@H](C)[C@H](NC(=O)[C@H](CCCNC(=N)N)NC(=O)[C@H](CCSC)NC(=O)[C@@H](N)CCC(=O)O)C(=O)N[C@@H](CO)C(=O)N[C@@H](CCCNC(=N)N)C(=O)N[C@H](C(=O)N[C@H](C(=O)N[C@@H](CC(C)C)C(=O)N[C@@H](CC(=O)O)C(=O)N[C@@H](Cc1ccccc1)C(=O)N(C)[C@@H](CC(C)C)C(=O)N[C@@H](Cc1ccccc1)C(=O)O)[C@@H](C)CC)[C@@H](C)CC (H-EMRISRIILDF[NMeL]F-OH) | inactive | inactive | inactive | Insoluble | 
CC[C@H](C)[C@H](NC(=O)[C@H](Cc1ccccc1)NC(=O)[C@H](CC(=O)O)NC(=O)[C@H](CCCNC(=N)N)N(C)C(=O)[C@H](Cc1ccccc1)NC(=O)[C@H](Cc1ccccc1)NC(=O)[C@H](CCCCN)NC(=O)[C@H](CO)NC(=O)[C@H](CC(C)C)NC(=O)[C@H](CCCNC(=N)N)NC(=O)[C@H](CCSC)NC(=O)[C@@H](N)CCC(=O)O)C(=O)N[C@@H](CC(C)C)C(=O)N[C@@H](CCC(N)=O)C(=O)N[C@@H](CCCNC(=N)N)C(=O)O (H-EMRLSKFF[NMeR]DFILQR-OH) | inactive | inactive |  |  | 
CC[C@H](C)[C@H](NC(=O)[C@H](CCCNC(=N)N)NC(=O)[C@H](CO)NC(=O)[C@@H](NC(=O)[C@H](CCCNC(=N)N)N(C)C(=O)[C@H](CCSC)NC(=O)[C@@H](N)CCC(=O)O)[C@@H](C)CC)C(=O)N[C@H](C(=O)N[C@@H](CC(C)C)C(=O)N[C@@H](CC(=O)O)C(=O)N[C@@H](Cc1ccccc1)C(=O)N[C@@H](CC(C)C)C(=O)N[C@@H](Cc1ccccc1)C(=O)O)[C@@H](C)CC (H-EM[NMeR]ISRIILDFLF-OH) | inactive | inactive | inactive | Insoluble | 
CC[C@H](C)[C@H](NC(=O)[C@H](CCCNC(=N)N)NC(=O)[C@H](CO)NC(=O)[C@H]([C@@H](C)CC)N(C)C(=O)[C@H](CCCNC(=N)N)NC(=O)[C@H](CCSC)NC(=O)[C@@H](N)CCC(=O)O)C(=O)N[C@H](C(=O)N[C@@H](CC(C)C)C(=O)N[C@@H](CC(=O)O)C(=O)N[C@@H](Cc1ccccc1)C(=O)N[C@@H](CC(C)C)C(=O)N[C@@H](Cc1ccccc1)C(=O)O)[C@@H](C)CC (H-EMR[NMeI]SRIILDFLF-OH) | inactive | > 75% | inactive | Insoluble | > 1000
CC[C@H](C)[C@H](NC(=O)[C@H](CCCNC(=N)N)NC(=O)[C@H](CCSC)NC(=O)[C@@H](N)CCC(=O)O)C(=O)N[C@@H](CO)C(=O)N[C@@H](CCCNC(=N)N)C(=O)N[C@H](C(=O)N[C@H](C(=O)N[C@@H](CC(C)C)C(=O)N[C@@H](CC(=O)O)C(=O)N[C@@H](Cc1ccccc1)C(=O)N[C@@H](CC(C)C)C(=O)N(C)[C@@H](Cc1ccccc1)C(=O)O)[C@@H](C)CC)[C@@H](C)CC (H-EMRISRIILDFL[NMeF]-OH) | inactive | > 75% | inactive | Insoluble | 27
CC[C@H](C)[C@H](NC(=O)[C@H](Cc1ccccc1)N(C)C(=O)[C@H](CC(=O)O)NC(=O)[C@H](CCCNC(=N)N)NC(=O)[C@H](Cc1ccccc1)NC(=O)[C@H](Cc1ccccc1)NC(=O)[C@H](CCCCN)NC(=O)[C@H](CO)NC(=O)[C@H](CC(C)C)NC(=O)[C@H](CCCNC(=N)N)NC(=O)[C@H](CCSC)NC(=O)[C@@H](N)CCC(=O)O)C(=O)N[C@@H](CC(C)C)C(=O)N[C@@H](CCC(N)=O)C(=O)N[C@@H](CCCNC(=N)N)C(=O)O (H-EMRLSKFFRD[NMeF]ILQR-OH) | inactive | > 75% |  |  | > 1000
